In ChEMBL document CHEMBL4689842, “EUbOPEN Chemogenomics Library wave 1” (2021):

System: HEK-293T
Assay: Multiplex assay against HEK293T;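 on Population Tubulin-Different-Phenotype (%): share of the cells with healthy nuclei that show this phenotype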
Assay type: toxicity, cell-based
Details: human
Outline: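 Phenotypes for tubulin, mitochondrial mass and membrane permeability are expressed as per cents of healthy-nucleus cells. Cells were stained live at seeding with Hoechst33342, BioTracker Green Microtubule Cytoskeleton Dye, MitoTracker Red and Annexin V Alexa Fluor 680, then imaged after compound addition on a CQ1 microscope at 37°C and 5% CO2. Machine-learning gating in CellPathfinder separated Hoechst high-intensity objects from normal cells, divided normal cells by nuclear state (healthy, pyknosed, fragmented) and divided pyknosed cells into mitotic or apoptotic.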

[1] = 12 h, 1 µM, compound concentration 1 uM, replicate 1
[2] = 12 h, 1 µM, compound concentration 1 uM, replicate 2
[3] = 12 h, 10 µM, compound concentration 10 uM, replicate 1
[4] = 12 h, 10 µM, compound concentration 10 uM, replicate 2
[5] = 24 h, 1 µM, compound concentration 1 uM, replicate 1
[6] = 24 h, 1 µM, compound concentration 1 uM, replicate 2
[7] = 24 h, 10 µM, compound concentration 10 uM, replicate 1
[8] = 24 h, 10 µM, compound concentration 10 uM, replicate 2
[9] = 48 h, 1 µM, compound concentration 1 uM, replicate 1
[10] = 48 h, 1 µM, compound concentration 1 uM, replicate 2
[11] = 48 h, 10 µM, compound concentration 10 uM, replicate 1
[12] = 48 h, 10 µM, compound concentration 10 uM, replicate 2

COc1ccccc1CN[C@H]1C2CCN(CC2)[C@H]1C(c1ccccc1)c1ccccc1 [CP-96345]
Population Apoptotic (%) [1]: 61%
Population Fragmented Nuclei (%) [1]: 12%
Population Healthy Nuclei (%) [1]: 37%
Population Hoechst High Intensity Objects (%) [1]: 13%
Population Membrane Permeable-Phenotype (%) [1]: 0%
Population Mitochondria Different-Phenotype (%) [1]: 90%
Population Mitotic Cells (%) [1]: 38%
Population Normal (%) [1]: 86%
Population Pyknosed Nuclei (%) [1]: 50%
Population Tubulin-Different-Phenotype (%) [1]: 80%
Total Cell Count [1]: 250
Population Apoptotic (%) [2]: 8%
Population Fragmented Nuclei (%) [2]: 3%
Population Healthy Nuclei (%) [2]: 54%
Population Hoechst High Intensity Objects (%) [2]: 3%
Population Membrane Permeable-Phenotype (%) [2]: 10%
Population Mitochondria Different-Phenotype (%) [2]: 17%
Population Mitotic Cells (%) [2]: 91%
Population Normal (%) [2]: 96%
Population Pyknosed Nuclei (%) [2]: 42%
Population Tubulin-Different-Phenotype (%) [2]: 21%
Total Cell Count [2]: 244
Population Apoptotic (%) [3]: 79%
Population Fragmented Nuclei (%) [3]: 9%
Population Healthy Nuclei (%) [3]: 27%
Population Hoechst High Intensity Objects (%) [3]: 13%
Population Membrane Permeable-Phenotype (%) [3]: 2%
Population Mitochondria Different-Phenotype (%) [3]: 100%
Population Mitotic Cells (%) [3]: 20%
Population Normal (%) [3]: 86%
Population Pyknosed Nuclei (%) [3]: 63%
Population Tubulin-Different-Phenotype (%) [3]: 97%
Total Cell Count [3]: 296
Population Apoptotic (%) [4]: 25%
Population Fragmented Nuclei (%) [4]: 2%
Population Healthy Nuclei (%) [4]: 36%
Population Hoechst High Intensity Objects (%) [4]: 4%
Population Membrane Permeable-Phenotype (%) [4]: 6%
Population Mitochondria Different-Phenotype (%) [4]: 77%
Population Mitotic Cells (%) [4]: 74%
Population Normal (%) [4]: 95%
Population Pyknosed Nuclei (%) [4]: 60%
Population Tubulin-Different-Phenotype (%) [4]: 74%
Total Cell Count [4]: 179
Population Apoptotic (%) [5]: 56%
Population Fragmented Nuclei (%) [5]: 11%
Population Healthy Nuclei (%) [5]: 45%
Population Hoechst High Intensity Objects (%) [5]: 16%
Population Membrane Permeable-Phenotype (%) [5]: 6%
Population Mitochondria Different-Phenotype (%) [5]: 87%
Population Mitotic Cells (%) [5]: 43%
Population Normal (%) [5]: 83%
Population Pyknosed Nuclei (%) [5]: 43%
Population Tubulin-Different-Phenotype (%) [5]: 67%
Total Cell Count [5]: 253
Population Apoptotic (%) [6]: 10%
Population Fragmented Nuclei (%) [6]: 2%
Population Healthy Nuclei (%) [6]: 67%
Population Hoechst High Intensity Objects (%) [6]: 3%
Population Membrane Permeable-Phenotype (%) [6]: 5%
Population Mitochondria Different-Phenotype (%) [6]: 14%
Population Mitotic Cells (%) [6]: 89%
Population Normal (%) [6]: 97%
Population Pyknosed Nuclei (%) [6]: 30%
Population Tubulin-Different-Phenotype (%) [6]: 20%
Total Cell Count [6]: 333
Population Apoptotic (%) [7]: 81%
Population Fragmented Nuclei (%) [7]: 13%
Population Healthy Nuclei (%) [7]: 39%
Population Hoechst High Intensity Objects (%) [7]: 11%
Population Membrane Permeable-Phenotype (%) [7]: 0%
Population Mitochondria Different-Phenotype (%) [7]: 100%
Population Mitotic Cells (%) [7]: 18%
Population Normal (%) [7]: 88%
Population Pyknosed Nuclei (%) [7]: 47%
Population Tubulin-Different-Phenotype (%) [7]: 99%
Total Cell Count [7]: 298
Population Apoptotic (%) [8]: 26%
Population Fragmented Nuclei (%) [8]: 5%
Population Healthy Nuclei (%) [8]: 44%
Population Hoechst High Intensity Objects (%) [8]: 2%
Population Membrane Permeable-Phenotype (%) [8]: 4%
Population Mitochondria Different-Phenotype (%) [8]: 75%
Population Mitotic Cells (%) [8]: 73%
Population Normal (%) [8]: 97%
Population Pyknosed Nuclei (%) [8]: 50%
Population Tubulin-Different-Phenotype (%) [8]: 72%
Total Cell Count [8]: 218
Population Apoptotic (%) [9]: 48%
Population Fragmented Nuclei (%) [9]: 15%
Population Healthy Nuclei (%) [9]: 48%
Population Hoechst High Intensity Objects (%) [9]: 14%
Population Membrane Permeable-Phenotype (%) [9]: 4%
Population Mitochondria Different-Phenotype (%) [9]: 57%
Population Mitotic Cells (%) [9]: 51%
Population Normal (%) [9]: 85%
Population Pyknosed Nuclei (%) [9]: 36%
Population Tubulin-Different-Phenotype (%) [9]: 58%
Total Cell Count [9]: 334
Population Apoptotic (%) [10]: 8%
Population Fragmented Nuclei (%) [10]: 3%
Population Healthy Nuclei (%) [10]: 86%
Population Hoechst High Intensity Objects (%) [10]: 2%
Population Membrane Permeable-Phenotype (%) [10]: 6%
Population Mitochondria Different-Phenotype (%) [10]: 4%
Population Mitotic Cells (%) [10]: 91%
Population Normal (%) [10]: 97%
Population Pyknosed Nuclei (%) [10]: 9%
Population Tubulin-Different-Phenotype (%) [10]: 13%
Total Cell Count [10]: 612
Population Apoptotic (%) [11]: 79%
Population Fragmented Nuclei (%) [11]: 16%
Population Healthy Nuclei (%) [11]: 55%
Population Hoechst High Intensity Objects (%) [11]: 13%
Population Membrane Permeable-Phenotype (%) [11]: 0%
Population Mitochondria Different-Phenotype (%) [11]: 98%
Population Mitotic Cells (%) [11]: 20%
Population Normal (%) [11]: 86%
Population Pyknosed Nuclei (%) [11]: 28%
Population Tubulin-Different-Phenotype (%) [11]: 94%
Total Cell Count [11]: 327
Population Apoptotic (%) [12]: 39%
Population Fragmented Nuclei (%) [12]: 3%
Population Healthy Nuclei (%) [12]: 71%
Population Hoechst High Intensity Objects (%) [12]: 2%
Population Membrane Permeable-Phenotype (%) [12]: 4%
Population Mitochondria Different-Phenotype (%) [12]: 39%
Population Mitotic Cells (%) [12]: 60%
Population Normal (%) [12]: 97%
Population Pyknosed Nuclei (%) [12]: 25%
Population Tubulin-Different-Phenotype (%) [12]: 63%
Total Cell Count [12]: 330
